In ChEMBL document CHEMBL3576847, “Discovery of 1-(3,3-dimethylbutyl)-3-(2-fluoro-4-methyl-5-(7-methyl-2-(methylamino)pyrido[2,3-d]pyrimidin-6-yl)phenyl)urea (LY3009120) as a pan-RAF inhibitor with minimal paradoxical activation and activity against BRAF or RAS mutant tumor cells” (J Med Chem, 2015):
Converted amounts (≈) assume the structure as drawn. The source made the active and inactive calls. The rule behind the calls is not given here.

What was measured:
[1] = target: RAF proto-oncogene serine/threonine-protein kinase (Homo sapiens, UniProt P04049); experiment: Inhibition of wild type CRAF (unknown origin) assessed as ADP formation measured for 5 hrs by pyruvate kinase/lactate dehydrogenase coupled assay in presence of ATP, MEK1, PEP, NADH
[2] = target: T1, Serine/threonine-protein kinase B-raf (Homo sapiens, UniProt P15056, V600E); experiment: Inhibition of BRAF V600E mutant in human A375 cells assessed as inhibition of ERK phosphorylation measured after 72 hrs by ELISA assay; assay type: cell-based, A-375
[3] = Clearance in po dosed rat administered as suspension; assay type: ADME, organism-based; conditions: in vivo
[4] = target: Serine/threonine-protein kinase B-raf (Homo sapiens, UniProt P15056); experiment: Inhibition of wild type BRAF (unknown origin) assessed as ADP formation measured for 5 hrs by pyruvate kinase/lactate dehydrogenase coupled assay in presence of ATP, MEK1, NADH
[5] = system: HCT-116; experiment: cells; conditions: Homo sapiens, HCT-116, 67 h
[6] = system: A-375; experiment: cells; conditions: Homo sapiens, A-375, 72 h
[7] = target: GTPase KRas (Homo sapiens, UniProt P01116, G13D); experiment: Inhibition of KRAS G13D mutant in human HCT116 cells assessed as inhibition of ERK phosphorylation by ELISA; assay type: cell-based, HCT-116
Summary of the method: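 HCT116 cells (KRAS G13D, BRAF WT; RAF signalling via CRAF) were treated with compound, and the change in cellular phospho-ERK was measured. IC50 was taken as the concentration inhibiting phospho-ERK.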

[8] = Solubility of the compound in simulated fasted intestinal fluid; assay type: ADME
[9] = Solubility of the compound in simulated fed intestinal fluid; assay type: ADME
[10] = target: Dual specificity mitogen-activated protein kinase kinase; MEK1/2 (Homo sapiens, UniProt P36507+Q02750); experiment: Inhibition of MEK (unknown origin)
[11] = target: T1, Serine/threonine-protein kinase B-raf; experiment: Inhibition of recombinant BRAF V600E mutant (unknown origin) assessed as ADP formation measured for 5 hrs by pyruvate kinase/lactate dehydrogenase coupled assay in presence of ATP, MEK1, NADH
[12] = Clearance in po dosed dog administered as suspension; assay type: ADME, organism-based, Canis lupus familiaris; conditions: in vivo
[13] = target: Vascular endothelial growth factor receptor 2 (Homo sapiens, UniProt P35968); experiment: Inhibition of KDR (unknown origin)
[14] = Oral bioavailability in dog administered as suspension; assay type: ADME, organism-based, Canis lupus familiaris; conditions: in vivo
[15] = Oral bioavailability in rat administered as suspension; assay type: ADME, organism-based; conditions: in vivo
[16] = Paradoxical activation of RAS/RAF/MEK signaling pathway in human HCT116 cells expressing wild type BRAF assessed as ERK phosphorylation at 0.34 to 20000 nM; assay type: cell-based; conditions: HCT-116
[17] = target: Serine/threonine-protein kinase A-Raf (Homo sapiens, UniProt P10398); experiment: Competitive binding affinity to ARAF in human A375 cells after 15 mins in presence of ATP analogue; assay type: cell-based, A-375
[18] = organism: Canis familiaris; experiment: Toxicity in dog assessed as bone marrow hypocellularity; assay type: organism-based, Canis lupus familiaris; conditions: in vivo
[19] = system: Mus musculus; experiment: In vivo inhibition of BRAF V600E mutant in human A375 cells xenografted in po dosed athymic nu/nu mouse assessed as inhibition of ERK phosphorylation after 2 hrs by ELISA; assay type: functional; conditions: A-375, po
[20] = organism: Rattus norvegicus; experiment: Toxicity in rat assessed as inflammation; assay type: organism-based; conditions: in vivo
[21] = system: Mus musculus; experiment: In vivo inhibition of BRAF V600E mutant in human A375 cells xenografted in po dosed athymic nu/nu mouse assessed as plasma concentration required to inhibit ERK phosphorylation by 50% after 2 hrs by ELISA; assay type: functional, A-375
[22] = organism: Canis familiaris; experiment: Toxicity in dog assessed as hyperbilirubinemia; assay type: organism-based, Canis lupus familiaris; conditions: in vivo
[23] = system: Mus musculus; experiment: In vivo inhibition of BRAF V600E mutant in human A375 cells xenografted in po dosed athymic nu/nu mouse assessed as plasma concentration required to inhibit ERK phosphorylation by 80% after 2 hrs by ELISA; assay type: functional, A-375
[24] = organism: Canis familiaris; experiment: Toxicity in dog assessed as skeletal muscle degeneration; assay type: organism-based, Canis lupus familiaris; conditions: in vivo
[25] = organism: Rattus norvegicus; experiment: Toxicity in rat assessed as bone marrow hypocellularity; assay type: organism-based; conditions: in vivo
[26] = organism: Canis familiaris; experiment: Toxicity in dog assessed as inflammation; assay type: organism-based, Canis lupus familiaris; conditions: in vivo
[27] = organism: Rattus norvegicus; experiment: Toxicity in rat assessed as skeletal muscle degeneration; assay type: organism-based; conditions: in vivo
[28] = system: Mus musculus; experiment: In vivo inhibition of BRAF V600E mutant in human HT-29 cells xenografted in po dosed athymic nu/nu mouse assessed as inhibition of ERK phosphorylation administered as bid for 28 days by Western blot
[29] = system: Mus musculus; experiment: Toxicity in athymic nu/nu mouse xenografted with human HT-29 cells assessed as body weight loss at 10 to 20 mg/kg, po bid administered for 28 days; assay type: organism-based; conditions: in vivo, 672 h
Summary of the method: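 HT-29 (BRAF V600E) xenograft mice dosed orally for 28 days; body weight loss monitored.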

[30] = organism: Rattus norvegicus; experiment: Toxicity in rat assessed as hyperbilirubinemia; assay type: organism-based; conditions: in vivo
[31] = system: Mus musculus; experiment: In vivo inhibition of BRAF V600E mutant in human HT-29 cells xenografted in athymic nu/nu mouse assessed as inhibition of ERK phosphorylation at 10 to 20 mg/kg, po bid administered for 28 days by Western blot analysis; assay type: functional, organism-based
Summary of the method: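 HT-29 (BRAF V600E) xenografts in mice, oral dosing for 28 days; after dosing, tumors from individual animals analysed for phospho-ERK by Western blot.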

T1 sequence (P15056 2-766 V600E limits assumed): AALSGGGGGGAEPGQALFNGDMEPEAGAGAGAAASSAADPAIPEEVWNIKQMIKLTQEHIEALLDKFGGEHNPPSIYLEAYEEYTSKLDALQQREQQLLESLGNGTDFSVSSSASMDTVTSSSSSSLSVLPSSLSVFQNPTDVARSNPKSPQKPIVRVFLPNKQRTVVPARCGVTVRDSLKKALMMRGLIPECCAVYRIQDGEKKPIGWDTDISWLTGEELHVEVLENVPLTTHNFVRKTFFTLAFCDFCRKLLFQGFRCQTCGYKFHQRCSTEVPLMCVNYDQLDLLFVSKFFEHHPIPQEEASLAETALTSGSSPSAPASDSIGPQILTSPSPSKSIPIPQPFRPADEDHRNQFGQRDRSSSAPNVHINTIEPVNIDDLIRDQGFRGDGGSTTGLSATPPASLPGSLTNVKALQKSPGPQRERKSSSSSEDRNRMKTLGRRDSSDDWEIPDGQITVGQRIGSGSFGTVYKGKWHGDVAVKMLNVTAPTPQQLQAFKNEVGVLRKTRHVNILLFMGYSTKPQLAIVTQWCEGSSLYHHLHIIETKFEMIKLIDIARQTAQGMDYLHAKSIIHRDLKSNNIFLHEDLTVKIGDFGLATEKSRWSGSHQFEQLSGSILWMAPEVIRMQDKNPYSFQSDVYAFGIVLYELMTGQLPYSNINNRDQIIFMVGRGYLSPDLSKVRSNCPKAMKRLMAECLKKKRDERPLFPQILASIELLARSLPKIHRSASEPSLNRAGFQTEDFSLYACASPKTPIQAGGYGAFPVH
GTPase KRas, sequence (P01116 whole entry G13D): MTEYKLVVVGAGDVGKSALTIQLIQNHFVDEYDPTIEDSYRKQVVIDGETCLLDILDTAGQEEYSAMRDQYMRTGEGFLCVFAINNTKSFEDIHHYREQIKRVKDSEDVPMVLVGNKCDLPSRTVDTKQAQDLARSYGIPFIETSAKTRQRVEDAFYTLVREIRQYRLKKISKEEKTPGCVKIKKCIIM
RAF proto-oncogene serine/threonine-protein kinase, sequence (P04049 whole entry): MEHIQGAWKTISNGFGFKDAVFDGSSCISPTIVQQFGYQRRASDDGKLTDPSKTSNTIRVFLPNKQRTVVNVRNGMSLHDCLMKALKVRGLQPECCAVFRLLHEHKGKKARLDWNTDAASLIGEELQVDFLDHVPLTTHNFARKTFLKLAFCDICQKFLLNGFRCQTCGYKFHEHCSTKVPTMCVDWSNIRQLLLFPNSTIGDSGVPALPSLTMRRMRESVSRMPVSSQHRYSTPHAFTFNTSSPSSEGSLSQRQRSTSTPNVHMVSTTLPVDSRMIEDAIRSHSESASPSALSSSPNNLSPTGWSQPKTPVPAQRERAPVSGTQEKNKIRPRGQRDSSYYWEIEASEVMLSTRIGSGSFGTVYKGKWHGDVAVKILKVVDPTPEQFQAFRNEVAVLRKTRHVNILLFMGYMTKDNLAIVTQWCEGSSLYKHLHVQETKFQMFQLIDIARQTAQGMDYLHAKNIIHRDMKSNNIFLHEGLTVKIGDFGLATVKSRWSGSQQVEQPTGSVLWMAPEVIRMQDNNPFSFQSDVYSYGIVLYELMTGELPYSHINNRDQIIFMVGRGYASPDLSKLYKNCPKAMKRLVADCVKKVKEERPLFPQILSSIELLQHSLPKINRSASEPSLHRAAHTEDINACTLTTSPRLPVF
Vascular endothelial growth factor receptor 2, sequence (P35968 whole entry): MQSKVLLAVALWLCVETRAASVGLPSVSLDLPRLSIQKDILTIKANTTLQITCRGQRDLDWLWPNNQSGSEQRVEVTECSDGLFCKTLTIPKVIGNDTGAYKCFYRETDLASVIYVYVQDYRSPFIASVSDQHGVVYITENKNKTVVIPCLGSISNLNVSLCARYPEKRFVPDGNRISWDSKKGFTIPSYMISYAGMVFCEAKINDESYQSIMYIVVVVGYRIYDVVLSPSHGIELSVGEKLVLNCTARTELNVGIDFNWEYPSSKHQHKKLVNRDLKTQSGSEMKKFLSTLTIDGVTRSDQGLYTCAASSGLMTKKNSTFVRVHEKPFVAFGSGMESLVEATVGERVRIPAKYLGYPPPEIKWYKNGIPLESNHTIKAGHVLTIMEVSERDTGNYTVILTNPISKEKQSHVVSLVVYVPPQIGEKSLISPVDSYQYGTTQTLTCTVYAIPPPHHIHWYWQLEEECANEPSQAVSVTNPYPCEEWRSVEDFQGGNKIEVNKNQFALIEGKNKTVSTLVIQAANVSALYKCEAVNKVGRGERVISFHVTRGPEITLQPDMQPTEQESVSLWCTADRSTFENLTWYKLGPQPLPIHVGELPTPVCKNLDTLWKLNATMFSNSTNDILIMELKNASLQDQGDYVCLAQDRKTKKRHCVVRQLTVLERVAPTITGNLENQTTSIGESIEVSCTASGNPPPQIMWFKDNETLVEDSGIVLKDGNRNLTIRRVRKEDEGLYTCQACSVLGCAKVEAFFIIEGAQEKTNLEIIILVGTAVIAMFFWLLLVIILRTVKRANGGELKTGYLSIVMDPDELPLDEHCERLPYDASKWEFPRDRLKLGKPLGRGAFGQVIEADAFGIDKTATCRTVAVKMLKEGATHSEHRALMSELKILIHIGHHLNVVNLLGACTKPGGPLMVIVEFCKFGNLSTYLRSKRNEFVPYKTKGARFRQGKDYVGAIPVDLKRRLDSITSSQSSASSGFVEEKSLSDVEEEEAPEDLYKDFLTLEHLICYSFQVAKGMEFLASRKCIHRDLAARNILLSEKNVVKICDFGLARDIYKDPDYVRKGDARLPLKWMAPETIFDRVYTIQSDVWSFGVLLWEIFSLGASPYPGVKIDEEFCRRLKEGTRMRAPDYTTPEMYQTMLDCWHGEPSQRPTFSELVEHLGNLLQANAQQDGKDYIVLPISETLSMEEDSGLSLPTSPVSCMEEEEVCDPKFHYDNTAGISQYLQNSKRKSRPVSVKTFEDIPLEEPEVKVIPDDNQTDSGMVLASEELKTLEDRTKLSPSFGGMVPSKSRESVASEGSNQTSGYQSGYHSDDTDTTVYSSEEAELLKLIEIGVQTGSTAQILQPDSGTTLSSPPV
Serine/threonine-protein kinase B-raf (Homo sapiens, UniProt P15056), sequence (P15056 whole entry): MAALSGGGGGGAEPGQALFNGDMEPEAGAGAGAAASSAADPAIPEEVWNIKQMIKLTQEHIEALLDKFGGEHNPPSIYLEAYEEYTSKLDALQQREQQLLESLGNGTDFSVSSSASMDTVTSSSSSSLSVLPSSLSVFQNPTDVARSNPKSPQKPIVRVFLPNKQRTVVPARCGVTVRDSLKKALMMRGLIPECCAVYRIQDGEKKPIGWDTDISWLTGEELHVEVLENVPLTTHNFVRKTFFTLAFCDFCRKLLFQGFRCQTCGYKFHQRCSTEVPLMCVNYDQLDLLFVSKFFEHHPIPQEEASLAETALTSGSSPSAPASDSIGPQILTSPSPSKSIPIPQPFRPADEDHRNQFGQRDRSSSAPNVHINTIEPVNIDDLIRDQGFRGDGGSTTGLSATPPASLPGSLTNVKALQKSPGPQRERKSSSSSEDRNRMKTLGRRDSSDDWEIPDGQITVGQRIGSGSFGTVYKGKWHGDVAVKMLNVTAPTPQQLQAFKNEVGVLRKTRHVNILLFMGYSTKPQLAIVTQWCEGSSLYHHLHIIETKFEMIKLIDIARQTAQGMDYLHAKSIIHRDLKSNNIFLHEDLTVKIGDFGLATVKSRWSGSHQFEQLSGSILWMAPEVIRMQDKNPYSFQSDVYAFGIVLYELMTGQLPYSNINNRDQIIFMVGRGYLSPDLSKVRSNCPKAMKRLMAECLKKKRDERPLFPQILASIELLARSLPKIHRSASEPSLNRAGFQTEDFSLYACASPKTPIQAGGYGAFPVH
Serine/threonine-protein kinase A-Raf, sequence (P10398 whole entry): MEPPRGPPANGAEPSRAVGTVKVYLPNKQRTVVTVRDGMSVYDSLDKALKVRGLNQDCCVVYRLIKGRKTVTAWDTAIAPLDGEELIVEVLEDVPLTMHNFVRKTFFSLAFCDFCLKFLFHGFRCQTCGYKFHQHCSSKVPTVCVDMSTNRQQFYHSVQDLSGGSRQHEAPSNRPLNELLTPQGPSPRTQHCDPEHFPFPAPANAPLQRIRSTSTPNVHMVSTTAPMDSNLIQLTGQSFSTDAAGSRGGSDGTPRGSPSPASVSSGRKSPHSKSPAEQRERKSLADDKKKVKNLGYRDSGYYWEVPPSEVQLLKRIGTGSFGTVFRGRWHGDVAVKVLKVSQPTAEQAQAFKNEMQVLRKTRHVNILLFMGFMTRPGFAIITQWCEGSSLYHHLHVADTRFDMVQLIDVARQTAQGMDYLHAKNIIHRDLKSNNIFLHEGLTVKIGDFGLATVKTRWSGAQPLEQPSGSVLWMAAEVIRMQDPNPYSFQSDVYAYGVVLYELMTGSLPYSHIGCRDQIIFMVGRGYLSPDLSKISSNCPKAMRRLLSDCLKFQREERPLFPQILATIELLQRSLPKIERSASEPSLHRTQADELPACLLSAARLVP

SMILES | IC50 [1] [nM] | IC50 [2] [nM] | CL/F [3] [mL/min/kg] | IC50 [4] [nM] | IC50 [5] [nM] | IC50 [6] [nM] | IC50 [7] [nM] | solubility [8] [µg/mL] | solubility [9] [µg/mL] | IC50 [10] [nM] | IC50 [11] [nM] | CL/F [12] [mL/min/kg] | IC50 [13] [nM] | bioavailability [14] [%] | bioavailability [15] [%] | also measured
CNc1cc2c(cn1)cc(-c1ccc(F)c(NC(=O)Nc3cc(C(C)(C)C)no3)c1)c(=O)n2[C@H]1CCOC1 | 3.1 | 6.8 | 50 | 18 | 32 | 6.1 | 57 | 1 (≈ 1.92 µM) | 2 (≈ 3.84 µM) | 2900 | 1 | 6 | 0.46 | < 10 | < 10 | 
CCCS(=O)(=O)Nc1ccc(F)c(C(=O)c2c[nH]c3ncc(-c4ccc(Cl)cc4)cc23)c1F [VEMURAFENIB] |  |  |  |  | > 10000 | 170 | 16600 |  |  | 1500 |  |  | 360 |  |  | Activity [16]: Active; IC50 [17]: 950 nM
CNc1ncc2cc(-c3ccc(F)c(NC(=O)NCCC(C)(C)C)c3)c(C)nc2n1 | 2.8 | 110 |  | 18 | 280 | 26 | 48 |  |  | > 20000 | 7.6 |  | 750 |  |  | 
CNc1ncc2cc(-c3cc(NC(=O)NCCC(C)(C)C)c(F)cc3C)cnc2n1 | 1.2 | 27 |  | 4.4 | 110 | 18 | 16 |  |  | > 20000 | 2 |  | 1900 |  |  | 
CCn1c(=O)c(-c2cc(NC(=O)NCCC(C)(C)C)c(F)cc2C)cc2cnc(NC)cc21 | 5.2 | 40 |  | 11 | 130 | 34 | 120 |  |  | 2500 | 4.2 |  | 25 |  |  | 
CCn1c(=O)c(-c2ccc(F)c(NC(=O)Nc3cc(C(C)(C)C)no3)c2)cc2cnc(NC)cc21 | 2.9 | 96 | 13 | 10 | 160 | 56 | 91 | 41 (≈ 85.7 µM) | 310 (≈ 648 µM) | 4000 | 1.2 | 14 | 1.9 | 69 | 28 | Activity [18]: Toxic; ED50 [19]: 10.4 mg/kg; ED80 [19]: 20.5 mg/kg; Activity [20]: Toxic; INH [21]: 167 ng/mL; Activity [22]: Toxic; INH [23]: 843 ng/mL; Activity [24]: Toxic; Activity [25]: Toxic; Activity [26]: Toxic; Activity [27]: Toxic; inhibition [28]: Dose-dependent effect; Activity [29]: Non-toxic; Activity [30]: Toxic; inhibition [31]: Active
